Source: publication PMC4756412 (Journal of pharmaceutical sciences, 2016)
Entries after “also recorded” stand apart in the source; their conditions may differ. Bridge positions count the residues as written; N and C are the ends. Peptide text beside a SMILES is read from it.

Key:
blood-brain barrier [1] = conditions: completely reversed by 4 h following treatment; cited from earlier work
blood-brain barrier [2] = experiment: In-situ rat brain perfusion, 14C-mannitol brain delivery; assay type: in vivo, Sprague-Dawley rats; conditions: peptide 1.0 mM, 240-s perfusion, then 240-s 14C-mannitol
Outline: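 Sprague-Dawley rats were anaesthetised i.p. with ketamine 100 mg/kg plus xylazine 5 mg/kg. Perfusion via a left common carotid cannula at 5.0 mL/min began right after cardiac puncture: 20-s saline, 240-s test compound (1.0 mM) or vehicle, 240-s ¹⁴C-mannitol, then 5-s saline wash. Perfusate was filter-sterilised and oxygenated (95% air/5% CO₂, 37 °C). Rectal temperature was held at 36.5 ± 0.5 °C.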

MDCK-II cell monolayers [3] = experiment: Direct junction modulation of intact MDCK cell monolayers; assay type: cell-based, canine; conditions: peptide 1.0 mM, Ca2+-sufficient buffer, 7- and 8-h time points
Outline: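 MDCK-II cells were seeded at 75,000 cells/well on 0.4 μm polyester Transwell membranes and grown 5–8 days, with starting TEER of 280–320 ohm.cm². Monolayers were washed in HBSS (25 mM glucose, 2 mM CaCl₂, 0.75 mM MgSO₄, 10 mM HEPES), with no Ca²⁺-free step. They were then exposed apically and basolaterally to test compound (1.0 mM) or none, and TEER was read hourly for 6–8 h by voltohmmeter.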

MDCK-II cell monolayers [4] = experiment: Inhibition of junction resealing in MDCK cell monolayers; assay type: cell-based, canine; conditions: peptide 1.0 mM apical and basolateral, TEER, 5- and 6-h time points
blood-brain barrier [5] = experiment: NIRF imaging of IRdye800cw-PEG and R800 brain deposition; assay type: in vivo, mice; conditions: 0.01 mmol/kg peptide i.v., ex vivo brain-to-plasma fluorescence ratio
Outline: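 Mice received test compound 0.010 mmol/kg or PBS i.v. After 5 min, IRDye 800CW PEG (~25 kDa, 0.01 μmol/kg) and R800 (P-gp substrate, 0.032 μmol/kg) were given i.v. Mice were killed by cardiac perfusion of 10% formaldehyde 20 min after treatment. Brains were imaged ex vivo by near-infrared scanner, and ROI fluorescence per unit tissue was divided by fluorescence per μL blood at the same time point.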

[6] = Peptide stability in rat plasma; assay type: in vitro ADME; conditions: rat plasma (NaHeparin)
Outline: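 Test compound in DMSO was spiked into heparinised rat plasma (final DMSO 0.6%) and shaken at 50 rpm at 37 °C for up to 8 or 72 h, about 2–3 half-lives. Samples were deproteinised with ACN:H₂O:EtOAc (6:1:1) and centrifuged at 17226 g. Remaining peptide was quantified by LC-MS/MS against a peptide internal standard, and half-life was calculated.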

blood-brain barrier [7] = experiment: MRI of Gd-DTPA brain deposition after i.v. peptide; assay type: in vivo, Balb/c mice
[8] = 0.01 mmol/kg i.v., AUC over 42 min, posterior, midbrain, anterior
[9] = 0.001, 0.0032, 0.01 mmol/kg i.v., 42-min session

half-life [6] [h]	Compound	duration for which BBB modulation was observed (blood-brain barrier [1]) [h]	passage of 14C-mannitol into rat brain compared to vehicle (blood-brain barrier [2])	lowering of TEER of intact monolayers compared to HBSS (MDCK-II cell monolayers [3])	inhibition of junction resealing compared to HBSS (MDCK-II cell monolayers [4])	brain deposition of IRdye800cw-PEG, 5-min pretreatment (blood-brain barrier [5])	Gd-DTPA enhancement after 1-h peptide pretreatment (blood-brain barrier [7]; [8])	Gd-DTPA enhancement after 2-h peptide pretreatment (blood-brain barrier [7]; [8])	maximum enhancement of Gd-DTPA compared to background at 0 time point (blood-brain barrier [7]; 0.010 mmol/kg i.v., posterior region, Gd-DTPA 0.4 mmol/kg, 42-min MRI session)	duration of BBB modulation (Gd-DTPA) (blood-brain barrier [7]; 0.01 mmol/kg i.v., various pretreatment times, MRI) [h]	AUC of Gd-DTPA deposition vs vehicle, anterior region (blood-brain barrier [7]; [9])	AUC of Gd-DTPA deposition vs vehicle, midbrain (blood-brain barrier [7]; [9])	AUC of Gd-DTPA deposition vs vehicle, posterior region (blood-brain barrier [7]; [9])	increase in brain delivery of Gd-DTPA (blood-brain barrier [7]; following peptide treatment)
	Ac-CDTPPVC-NH2 (disulfide 1-7 (inferred); SMILES CC(=O)N[C@H]1CSSC[C@@H](C(N)=O)NC(=O)[C@H](C(C)C)NC(=O)[C@@H]2CCCN2C(=O)[C@@H]2CCCN2C(=O)[C@H]([C@@H](C)O)NC(=O)[C@H](CC(=O)O)NC1=O) [ADTC5]	2												
2.4	CC(=O)N[C@@H](CO)C(=O)N[C@@H](Cc1c[nH]cn1)C(=O)N[C@@H](C)C(=O)N[C@H](C(=O)N[C@@H](C)C(=O)N[C@@H](CO)C(N)=O)C(C)C [HAV4] (Ac-SHAVAS-NH2)		significantly enhanced	lowered the TEER values significantly	significantly inhibited the resealing; also recorded: inhibited the junction resealing	higher than in saline-treated controls	did not produce any Gd-DTPA enhancement	did not produce any Gd-DTPA enhancement	up to fivefold	< 1	significantly higher than those of the vehicle group at all peptide doses examined	only treatment with 0.01 mmol/kg showed significant enhancement compared to vehicle	significantly higher than those of the vehicle group at all peptide doses examined	3-4 fold
